Insulin prom up – MIN6 insulin promoter up-regulation; MIN6 insulin promoter-GFP reporter, high-content imaging; active compounds read high; z-score at 5 µM; actives 0.3% (n = 190,000); AID 1625;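 active = z-score above 3 at 5 µM with at least 500 cells counted in the well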
MT stabilizer – stabilizes microtubules in HeLa cells; HeLa tubulin immunostaining HCS, 24 h; share of cells brighter than vehicle mean+2SD; actives 0.83% (n = 200,000); AID 2205; % tubulin-high responders, % at 10 µM;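 active = plate Z-score above 3 for both tubulin-high and condensed-nucleus cell shares, with cell loss under 80%, at 10 µM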;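 also: anti alpha tubulin signal scored within the nucleus-defined area of each cell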
bCat nuc transl – beta-catenin nuclear translocation modulation. HeLa beta-catenin nuclear translocation, immunofluorescence imaging. actives 0.3% (n = 190,000). nuclear translocation activity, % at 5 µM;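 active = nuclear translocation activity above 50% at 5 µM, with a well cell count of 50 or more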;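 also: per-cell ratio of nuclear to cytoplasmic median beta-catenin stain intensity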
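Test system: HeLa cells, endogenous beta-catenin; Compound: single 5 µM dose plus 0.02–20 µM confirmation series; Times: compound exposure 24 h at 37°C; Signal: fluorescence imaging of beta-catenin antibody stain plus DAPI; Read-out: % activation, nuclear-to-cytoplasmic median beta-catenin signal ratio per cell.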
Autophagy HCS – modulators of autophagy. AID 463193. MEF GFP-LC3 puncta imaging; test concentration mostly 10 µM. actives 0.98% (n = 190,000). calls only at 10 µM (by protocol);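 active = percentage of spot-positive cells more than 3 SD above its plate mean, without a fluorescence outlier flag or 80% toxicity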
Dynein transport – dynein cargo transport inhibition | 3617.4 mouse cells, GR-EGFP nuclear translocation imaging; test concentration mostly 20 µM; stimulated with dexamethasone, 1 µM; active compounds read low | z-score, hits read low | actives 0.47% (n = 220,000);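 active = plate z-score of nuclear minus cytoplasmic receptor signal below a set negative limit, without overly bright fluorescence or cell loss, cut at about -3.5 in these data, passing the limit was not always enough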;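 also: z-score of nuclear minus cytoplasmic ring GR-EGFP intensity difference per well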
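medium = tetracycline-free induction medium containing charcoal-stripped FBS | probe or stimulus = dexamethasone, 1.0 µM final | timing = 48 h induction, then 1 h compound, then 30 min agonist, 37 °C | detection = automated 10x imaging of fixed Hoechst-stained cells | read-out basis = nuclear versus cytoplasmic GR-EGFP signal, averaged per well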
A number is an active result. An excerpt weighted towards active compounds, which were near 2.3% of everything screened.

What do the screens show for `N#CC1=C(N)C(C#N)(C#N)[C@H](c2c(F)cccc2F)[C@H]2CC3(CC=C12)OCCO3`?
Insulin prom up: inactive; MT stabilizer: 26; bCat nuc transl: inactive; Autophagy HCS: inactive; Dynein transport: inactive

What do the screens show for `O=C1CC(c2ccccc2)CC2=C1CN(C1CCCCC1)CN2` (centres undefined)?
Insulin prom up: inactive; MT stabilizer: 51; bCat nuc transl: inactive; Autophagy HCS: inactive; Dynein transport: inactive

How did O=C(O)CCn1c(-c2ccccc2)cc2ccccc21 do in these assays?
Insulin prom up: inactive; MT stabilizer: inactive; bCat nuc transl: inactive; Autophagy HCS: inactive; Dynein transport: inactive

What do the screens show for `Cc1cc(C)c2c(=O)c(/C=C3\NC(=S)NC3=O)coc2c1`?
Insulin prom up: inactive; bCat nuc transl: inactive; Dynein transport: inactive

What do the screens show for `CCOCCCn1c(=S)[nH]c2cc(C(=O)NCCCN(CC)CC)ccc2c1=O`?
Insulin prom up: inactive; MT stabilizer: inactive; bCat nuc transl: inactive; Autophagy HCS: inactive; Dynein transport: inactive

How did CCNC(=S)N1CCc2cc(OC)c(OC)cc2C1COc1ccccc1OC (centres undefined) do in these assays?
Insulin prom up: inactive; MT stabilizer: inactive; bCat nuc transl: inactive; Autophagy HCS: inactive; Dynein transport: inactive

What do the screens show for `CCOc1ccccc1N1CCN(C(=O)C2c3ccccc3Oc3ccccc32)CC1`?
Insulin prom up: inactive; MT stabilizer: 39.6; bCat nuc transl: 59.5; Autophagy HCS: inactive; Dynein transport: inactive

Results for O=C(N/N=C/c1cccc(Oc2ccccc2)c1)c1ccccc1Br ?
Insulin prom up: inactive; MT stabilizer: 27; bCat nuc transl: inactive; Autophagy HCS: inactive; Dynein transport: inactive

What do the screens show for `COCCn1c(SCC(=O)Nc2ccc(C)cc2C)nc2c(oc3ccccc32)c1=O`?
Insulin prom up: inactive; MT stabilizer: inactive; Autophagy HCS: active; Dynein transport: inactive

Results for Cc1ccc(Nc2nc(NCc3ccco3)c3ccccc3n2)cc1 ?
MT stabilizer: inactive; bCat nuc transl: inactive; Autophagy HCS: inactive; Dynein transport: inactive

What do the screens show for `Cn1cc(Br)c(C(=O)NC(=S)Nc2ccc(S(N)(=O)=O)cc2)n1`?
Insulin prom up: inactive; MT stabilizer: inactive; bCat nuc transl: inactive; Autophagy HCS: active; Dynein transport: inactive

How did COC(=O)CCS(=O)(=O)c1nc(-c2ccccc2)cc(C(F)(F)F)n1 do in these assays?
MT stabilizer: inactive; bCat nuc transl: inactive; Autophagy HCS: inactive; Dynein transport: inactive

How did CCO[C@@H]1OC(C(=O)NCc2ccccc2)=C[C@H](C2CC2)[C@H]1CCCO do in these assays?
Insulin prom up: inactive; MT stabilizer: inactive; bCat nuc transl: inactive; Autophagy HCS: inactive; Dynein transport: inactive

What do the screens show for `O=C(O)CSCC(=O)Nc1ccc(Cl)cc1C(F)(F)F`?
Insulin prom up: inactive; MT stabilizer: inactive; bCat nuc transl: inactive; Autophagy HCS: inactive; Dynein transport: inactive

Results for CCOC(=O)C1CCN(C(=O)COc2ccc(N(C)S(=O)(=O)c3ccc(C)cc3)cc2)CC1 ?
Insulin prom up: inactive; MT stabilizer: inactive; bCat nuc transl: inactive; Autophagy HCS: inactive; Dynein transport: inactive

Results for N#Cc1ccc(COn2nnc3ccccc32)cc1 ?
Insulin prom up: inactive; MT stabilizer: inactive; bCat nuc transl: inactive; Autophagy HCS: inactive; Dynein transport: inactive

Results for Cc1cc(C)c2c(c1)/C(=N\N=c1\sc3ccccc3n1C)C(=O)N2 ?
Insulin prom up: inactive; bCat nuc transl: inactive; Dynein transport: inactive

What do the screens show for `Cc1ccc(C2C3CN(C(C)C)CC=C3C(C#N)=C(N)C2(C#N)C#N)cc1` (centres undefined)?
Insulin prom up: 10.3

Results for Cc1cc(=O)oc2cc(NC(=O)c3cc4ccccc4o3)ccc12 ?
MT stabilizer: inactive; bCat nuc transl: inactive; Autophagy HCS: active; Dynein transport: inactive

Results for Cc1ccc(Cn2c(=O)c3ccccc3n3c(CCC(=O)O)nnc23)cc1 ?
MT stabilizer: inactive; Dynein transport: inactive

What do the screens show for `CCO[C@@H]1OC(C(=O)NCc2nc3ccccc3[nH]2)=C[C@H](C2CC2)[C@H]1CCCO`?
Insulin prom up: inactive; MT stabilizer: 27.5; bCat nuc transl: inactive; Autophagy HCS: inactive; Dynein transport: inactive

How did Cc1ccc(NC(=O)CCCc2nc3ccccc3s2)c(O)c1 do in these assays?
Insulin prom up: inactive; MT stabilizer: inactive; bCat nuc transl: inactive; Autophagy HCS: inactive; Dynein transport: inactive

Results for Cc1ccc(C(=O)N/C(=C\c2ccc(-c3cc(Cl)ccc3Cl)o2)C(=O)NCc2cccnc2)cc1 ?
MT stabilizer: inactive; bCat nuc transl: inactive; Autophagy HCS: inactive; Dynein transport: inactive

Results for CC[C@@H](C)[C@H](NC(=O)OC(C)(C)C)c1nnc(S(=O)(=O)Cc2cc(C)ccc2C)o1 ?
Insulin prom up: inactive; MT stabilizer: inactive; bCat nuc transl: inactive; Autophagy HCS: inactive; Dynein transport: inactive

How did COc1ccc(CNCCc2ccc(Cl)cc2)cc1OCc1ccccc1 do in these assays?
MT stabilizer: inactive; bCat nuc transl: inactive; Autophagy HCS: active; Dynein transport: inactive

Results for COC(=O)c1ccc(OC(=O)c2ccccc2F)cc1 ?
Insulin prom up: inactive; MT stabilizer: inactive; bCat nuc transl: inactive; Autophagy HCS: inactive; Dynein transport: inactive

Results for O=C(CN1C(=O)/C(=C/c2c(F)cccc2Cl)Oc2ccccc21)NCc1ccco1 ?
Insulin prom up: inactive; MT stabilizer: 19; bCat nuc transl: inactive; Autophagy HCS: inactive; Dynein transport: inactive

How did CCOc1ccc(N2C(=O)C3ON(C)C(c4ccc([N+](=O)[O-])cc4)C3C2=O)cc1 (centres undefined) do in these assays?
Insulin prom up: inactive; bCat nuc transl: inactive; Dynein transport: inactive

How did COC(=O)c1cc(=O)n(Cc2ccc3c(c2)OCO3)c(=Nc2ccccc2)s1 do in these assays?
Insulin prom up: inactive; MT stabilizer: inactive; bCat nuc transl: inactive; Autophagy HCS: inactive; Dynein transport: -3.52

What do the screens show for `CCOc1ccc(NC(=O)C2CCC(CNc3c(N4CCC(C)CC4)c(=O)c3=O)CC2)cc1` (centres undefined)?
Insulin prom up: inactive; bCat nuc transl: inactive; Dynein transport: inactive

What do the screens show for `Cc1nn(-c2ccccc2)c(N2CCCC2)c1/C=N/NC(=O)c1cc(-c2cccnc2)nc2ccccc12`?
Insulin prom up: inactive; MT stabilizer: inactive; bCat nuc transl: inactive; Autophagy HCS: inactive; Dynein transport: inactive

How did CCOc1ccc2[nH]c(=O)c(C(c3nnnn3C3CCCCC3)N3CCN(C)CC3)cc2c1 (centres undefined) do in these assays?
Insulin prom up: inactive; MT stabilizer: inactive; bCat nuc transl: inactive; Autophagy HCS: active; Dynein transport: inactive

How did Cc1ccc2nc(C)c(C(=O)NN=C3CCCCCC3)n2c1 do in these assays?
Insulin prom up: inactive; MT stabilizer: inactive; bCat nuc transl: inactive; Autophagy HCS: inactive; Dynein transport: inactive

Results for Cc1onc(-c2ccccc2)c1C(=O)Nc1nc2c(s1)CCCC2 ?
MT stabilizer: 18.5; bCat nuc transl: inactive; Autophagy HCS: inactive; Dynein transport: inactive

What do the screens show for `CN1CCc2c(sc3nc(SCC(=O)N4CCOCC4)nc(N)c23)C1`?
Insulin prom up: inactive; MT stabilizer: inactive; bCat nuc transl: inactive; Autophagy HCS: active; Dynein transport: inactive

Source: PubChem (several laboratories)
